ChEMBL document CHEMBL1143828, “A new Aspergillus fumigatus resistance mechanism conferring in vitro cross-resistance to azole antifungals involves a combination of cyp51A alterations” (2007)
Converted amounts (≈) assume the structure as drawn.

Legend:
Type in all cases: functional
Aspergillus fumigatus [1] = experiment: Antifungal activity against azole-resistant Aspergillus fumigatus V49/09-CM4023 isolate from patient with chronic obstructive pulmonary disease by broth microdilution susceptibility test
Procedure, shortened: (§1)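 Broth microdilution per CLSI M38-A with modifications; agents tested: itraconazole, voriconazole, ravuconazole, posaconazole, amphotericin B. Clinical isolates stored as conidia in sterile distilled water, grown at 37°C on potato dextrose agar. Each strain tested at least three times on different days. Quality controls: A. flavus ATCC 204304 and A. fumigatus ATCC 204305.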

Aspergillus fumigatus [2] = experiment: Antifungal activity against azole-resistant Aspergillus fumigatus V49/77-CM4050 isolate from patient with acute myeloid leukemia by broth microdilution susceptibility test; procedure, shortened: as §1
Aspergillus fumigatus [3] = experiment: Antifungal activity against azole-resistant Aspergillus fumigatus M03/669-CM2627 isolate from patient by broth microdilution susceptibility test; procedure, shortened: as §1
Aspergillus fumigatus [4] = experiment: Antifungal activity against azole-resistant Aspergillus fumigatus V13/03-CM3272 isolate from patient with X-linked chronic granulomatous disease by broth microdilution susceptibility test; procedure, shortened: as §1
Aspergillus fumigatus [5] = experiment: Antifungal activity against azole-resistant Aspergillus fumigatus V45/07-CM3819 isolate from patient with chronic granulomatous disease by broth microdilution susceptibility test; procedure, shortened: as §1
Aspergillus fumigatus [6] = experiment: Antifungal activity against azole-resistant Aspergillus fumigatus V48/27-CM3936 isolate from patient with acute myeloid leukemia by broth microdilution susceptibility test; procedure, shortened: as §1
Aspergillus fumigatus [7] = experiment: Antifungal activity against azole-resistant Aspergillus fumigatus V34/77-CM3278 isolate from patient with hyper-immunoglobulin E syndrome by broth microdilution susceptibility test; procedure, shortened: as §1
Aspergillus fumigatus [8] = experiment: Antifungal activity against azole-resistant Aspergillus fumigatus V34/75-CM3276 isolate from patient with hyper-immunoglobulin E syndrome by broth microdilution susceptibility test; procedure, shortened: as §1
Aspergillus fumigatus [9] = experiment: Antifungal activity against azole-resistant Aspergillus fumigatus V27/28-CM3273 isolate from patient by broth microdilution susceptibility test; procedure, shortened: as §1
Aspergillus fumigatus [10] = experiment: Antifungal activity against azole-resistant Aspergillus fumigatus V34/78-CM3279 isolate from patient with hyper-immunoglobulin E syndrome by broth microdilution susceptibility test; procedure, shortened: as §1
Aspergillus fumigatus [11] = experiment: Antifungal activity against azole-resistant Aspergillus fumigatus V28/78-CM3275 isolate from patient with acute myeloid leukemia by broth microdilution susceptibility test; procedure, shortened: as §1
Aspergillus fumigatus [12] = experiment: Antifungal activity against azole-resistant Aspergillus fumigatus V34/76-CM3277 isolate from patient with hyper-immunoglobulin E syndrome by broth microdilution susceptibility test; procedure, shortened: as §1
Aspergillus fumigatus [13] = experiment: Antifungal activity against azole-resistant Aspergillus fumigatus V41/26-CM3820 isolate from patient with pulmonary fibrosis by broth microdilution susceptibility test; procedure, shortened: as §1
Aspergillus fumigatus [14] = experiment: Antifungal activity against azole-resistant Aspergillus fumigatus V13/02-CM3271 isolate from patient with X-linked chronic granulomatous disease by broth microdilution susceptibility test; procedure, shortened: as §1

Row | Structure (SMILES) | MIC (Aspergillus fumigatus [1]) [µg/mL] | MIC (Aspergillus fumigatus [2]) [µg/mL] | MIC (Aspergillus fumigatus [3]) [µg/mL] | MIC (Aspergillus fumigatus [4]) [µg/mL] | MIC (Aspergillus fumigatus [5]) [µg/mL] | MIC (Aspergillus fumigatus [6]) [µg/mL] | MIC (Aspergillus fumigatus [7]) [µg/mL] | MIC (Aspergillus fumigatus [8]) [µg/mL] | MIC (Aspergillus fumigatus [9]) [µg/mL] | MIC (Aspergillus fumigatus [10]) [µg/mL] | MIC (Aspergillus fumigatus [11]) [µg/mL] | MIC (Aspergillus fumigatus [12]) [µg/mL] | MIC (Aspergillus fumigatus [13]) [µg/mL] | MIC (Aspergillus fumigatus [14]) [µg/mL]
1 | CCC(C)n1ncn(-c2ccc(N3CCN(c4ccc(OCC5COC(Cn6cncn6)(c6ccc(Cl)cc6Cl)O5)cc4)CC3)cc2)c1=O (stereo not given) [ITRACONAZOLE] | > 8 | > 8 | > 8 | > 8 | > 8 | > 8 | > 8 | > 8 | > 8 | > 8 | > 8 | > 8 | > 8 | > 8
2 | C[C@@H](c1ncncc1F)[C@](O)(Cn1cncn1)c1ccc(F)cc1F [VORICONAZOLE] | 4 (≈ 11.5 µM) | 4 (≈ 11.5 µM) | 4 (≈ 11.5 µM) | 2 (≈ 5.73 µM) | > 8 | 4 (≈ 11.5 µM) | 2 (≈ 5.73 µM) | 4 (≈ 11.5 µM) | 4 (≈ 11.5 µM) | 2 (≈ 5.73 µM) | 4 (≈ 11.5 µM) | 2 (≈ 5.73 µM) | 4 (≈ 11.5 µM) | 2 (≈ 5.73 µM)
3 | CC[C@@H]([C@H](C)O)n1ncn(-c2ccc(N3CCN(c4ccc(OC[C@@H]5CO[C@@](Cn6cncn6)(c6ccc(F)cc6F)C5)cc4)CC3)cc2)c1=O [POSACONAZOLE] | 4 (≈ 5.71 µM) | 1 (≈ 1.43 µM) | 0.5 (≈ 0.713 µM) | 1 (≈ 1.43 µM) | 1 (≈ 1.43 µM) | 4 (≈ 5.71 µM) | 0.5 (≈ 0.713 µM) | 0.5 (≈ 0.713 µM) | 1 (≈ 1.43 µM) | 0.5 (≈ 0.713 µM) | 0.5 (≈ 0.713 µM) | 0.5 (≈ 0.713 µM) | 0.5 (≈ 0.713 µM) | 1 (≈ 1.43 µM)
4 | C[C@@H]1[C@H](O)[C@@H](C)/C=C/C=C/C=C/C=C/C=C/C=C/C=C/[C@H](O[C@@H]2O[C@H](C)[C@@H](O)[C@H](N)[C@@H]2O)C[C@@H]2O[C@](O)(C[C@@H](O)C[C@@H](O)[C@H](O)CC[C@@H](O)C[C@@H](O)CC(=O)O[C@H]1C)C[C@H](O)[C@H]2C(=O)O [AMPHOTERICIN B] | 0.25 (≈ 0.271 µM) | 0.25 (≈ 0.271 µM) | 0.25 (≈ 0.271 µM) | 0.25 (≈ 0.271 µM) | 0.25 (≈ 0.271 µM) | 0.25 (≈ 0.271 µM) | 0.25 (≈ 0.271 µM) | 0.25 (≈ 0.271 µM) | 0.25 (≈ 0.271 µM) | 0.25 (≈ 0.271 µM) | 0.25 (≈ 0.271 µM) | 0.25 (≈ 0.271 µM) | 0.25 (≈ 0.271 µM) | 0.25 (≈ 0.271 µM)
5 | C[C@@H](c1nc(-c2ccc(C#N)cc2)cs1)[C@](O)(Cn1cncn1)c1ccc(F)cc1F [RAVUCONAZOLE] | 8 (≈ 18.3 µM) | 4 (≈ 9.14 µM) | 4 (≈ 9.14 µM) | > 8 | 8 (≈ 18.3 µM) | 8 (≈ 18.3 µM) | 4 (≈ 9.14 µM) | 4 (≈ 9.14 µM) | 4 (≈ 9.14 µM) | 4 (≈ 9.14 µM) | 8 (≈ 18.3 µM) | 4 (≈ 9.14 µM) | 4 (≈ 9.14 µM) | > 8
